Measured values as given in ChEMBL document CHEMBL4689842, “EUbOPEN Chemogenomics Library wave 1” (2021).

System: HEK-293T
Experiment: Multiplex assay against HEK293T;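 as to Population Tubulin-Different-Phenotype (%): share of the cells with healthy nuclei that show this phenotype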
Type: toxicity, cell-based
Conditions: human
In short: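 Hoechst33342, BioTracker Green Microtubule Cytoskeleton Dye, MitoTracker Red and Annexin V Alexa Fluor 680 were added to live cells at seeding, and imaging on a CQ1 microscope at 37°C and 5% CO2 followed compound addition. Gating by CellPathfinder machine learning separated cells into Hoechst high-intensity objects or normal cells, then normal cells into healthy, pyknosed or fragmented nuclei, then pyknosed cells into mitotic or apoptotic. Per cents of healthy-nucleus cells are reported for the tubulin, mitochondrial-mass and membrane-permeability phenotypes.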

[1] = 12 h, 1 µM, compound concentration 1 uM, replicate 1
[2] = 12 h, 1 µM, compound concentration 1 uM, replicate 2
[3] = 12 h, 10 µM, compound concentration 10 uM, replicate 1
[4] = 12 h, 10 µM, compound concentration 10 uM, replicate 2
[5] = 24 h, 1 µM, compound concentration 1 uM, replicate 1
[6] = 24 h, 1 µM, compound concentration 1 uM, replicate 2
[7] = 24 h, 10 µM, compound concentration 10 uM, replicate 1
[8] = 24 h, 10 µM, compound concentration 10 uM, replicate 2
[9] = 48 h, 1 µM, compound concentration 1 uM, replicate 1
[10] = 48 h, 1 µM, compound concentration 1 uM, replicate 2
[11] = 48 h, 10 µM, compound concentration 10 uM, replicate 1
[12] = 48 h, 10 µM, compound concentration 10 uM, replicate 2

C=CC(=O)Nc1cc(-n2c(=O)ccc3cnc4ccc(-c5ccc(NS(C)(=O)=O)cc5)cc4c32)ccc1C
Population Apoptotic (%) [1]: 44%
Population Fragmented Nuclei (%) [1]: 15%
Population Healthy Nuclei (%) [1]: 22%
Population Hoechst High Intensity Objects (%) [1]: 22%
Population Membrane Permeable-Phenotype (%) [1]: 0%
Population Mitochondria Different-Phenotype (%) [1]: 76%
Population Mitotic Cells (%) [1]: 55%
Population Normal (%) [1]: 77%
Population Pyknosed Nuclei (%) [1]: 62%
Population Tubulin-Different-Phenotype (%) [1]: 50%
Total Cell Count [1]: 174
Population Apoptotic (%) [2]: 13%
Population Fragmented Nuclei (%) [2]: 13%
Population Healthy Nuclei (%) [2]: 35%
Population Hoechst High Intensity Objects (%) [2]: 5%
Population Membrane Permeable-Phenotype (%) [2]: 17%
Population Mitochondria Different-Phenotype (%) [2]: 15%
Population Mitotic Cells (%) [2]: 86%
Population Normal (%) [2]: 94%
Population Pyknosed Nuclei (%) [2]: 50%
Population Tubulin-Different-Phenotype (%) [2]: 26%
Total Cell Count [2]: 171
Population Apoptotic (%) [3]: 50%
Population Fragmented Nuclei (%) [3]: 20%
Population Healthy Nuclei (%) [3]: 19%
Population Hoechst High Intensity Objects (%) [3]: 16%
Population Membrane Permeable-Phenotype (%) [3]: 0%
Population Mitochondria Different-Phenotype (%) [3]: 86%
Population Mitotic Cells (%) [3]: 50%
Population Normal (%) [3]: 83%
Population Pyknosed Nuclei (%) [3]: 60%
Population Tubulin-Different-Phenotype (%) [3]: 63%
Total Cell Count [3]: 184
Population Apoptotic (%) [4]: 13%
Population Fragmented Nuclei (%) [4]: 0%
Population Healthy Nuclei (%) [4]: 40%
Population Hoechst High Intensity Objects (%) [4]: 8%
Population Membrane Permeable-Phenotype (%) [4]: 9%
Population Mitochondria Different-Phenotype (%) [4]: 34%
Population Mitotic Cells (%) [4]: 86%
Population Normal (%) [4]: 91%
Population Pyknosed Nuclei (%) [4]: 58%
Population Tubulin-Different-Phenotype (%) [4]: 42%
Total Cell Count [4]: 204
Population Apoptotic (%) [5]: 42%
Population Fragmented Nuclei (%) [5]: 15%
Population Healthy Nuclei (%) [5]: 28%
Population Hoechst High Intensity Objects (%) [5]: 19%
Population Membrane Permeable-Phenotype (%) [5]: 15%
Population Mitochondria Different-Phenotype (%) [5]: 62%
Population Mitotic Cells (%) [5]: 57%
Population Normal (%) [5]: 80%
Population Pyknosed Nuclei (%) [5]: 55%
Population Tubulin-Different-Phenotype (%) [5]: 57%
Total Cell Count [5]: 173
Population Apoptotic (%) [6]: 11%
Population Fragmented Nuclei (%) [6]: 9%
Population Healthy Nuclei (%) [6]: 58%
Population Hoechst High Intensity Objects (%) [6]: 3%
Population Membrane Permeable-Phenotype (%) [6]: 11%
Population Mitochondria Different-Phenotype (%) [6]: 16%
Population Mitotic Cells (%) [6]: 88%
Population Normal (%) [6]: 96%
Population Pyknosed Nuclei (%) [6]: 31%
Population Tubulin-Different-Phenotype (%) [6]: 32%
Total Cell Count [6]: 199
Population Apoptotic (%) [7]: 48%
Population Fragmented Nuclei (%) [7]: 19%
Population Healthy Nuclei (%) [7]: 22%
Population Hoechst High Intensity Objects (%) [7]: 13%
Population Membrane Permeable-Phenotype (%) [7]: 0%
Population Mitochondria Different-Phenotype (%) [7]: 78%
Population Mitotic Cells (%) [7]: 51%
Population Normal (%) [7]: 86%
Population Pyknosed Nuclei (%) [7]: 58%
Population Tubulin-Different-Phenotype (%) [7]: 59%
Total Cell Count [7]: 194
Population Apoptotic (%) [8]: 25%
Population Fragmented Nuclei (%) [8]: 4%
Population Healthy Nuclei (%) [8]: 56%
Population Hoechst High Intensity Objects (%) [8]: 2%
Population Membrane Permeable-Phenotype (%) [8]: 7%
Population Mitochondria Different-Phenotype (%) [8]: 30%
Population Mitotic Cells (%) [8]: 74%
Population Normal (%) [8]: 97%
Population Pyknosed Nuclei (%) [8]: 39%
Population Tubulin-Different-Phenotype (%) [8]: 57%
Total Cell Count [8]: 228
Population Apoptotic (%) [9]: 45%
Population Fragmented Nuclei (%) [9]: 21%
Population Healthy Nuclei (%) [9]: 17%
Population Hoechst High Intensity Objects (%) [9]: 23%
Population Membrane Permeable-Phenotype (%) [9]: 3%
Population Mitochondria Different-Phenotype (%) [9]: 40%
Population Mitotic Cells (%) [9]: 54%
Population Normal (%) [9]: 76%
Population Pyknosed Nuclei (%) [9]: 60%
Population Tubulin-Different-Phenotype (%) [9]: 33%
Total Cell Count [9]: 204
Population Apoptotic (%) [10]: 9%
Population Fragmented Nuclei (%) [10]: 7%
Population Healthy Nuclei (%) [10]: 81%
Population Hoechst High Intensity Objects (%) [10]: 6%
Population Membrane Permeable-Phenotype (%) [10]: 10%
Population Mitochondria Different-Phenotype (%) [10]: 4%
Population Mitotic Cells (%) [10]: 90%
Population Normal (%) [10]: 93%
Population Pyknosed Nuclei (%) [10]: 10%
Population Tubulin-Different-Phenotype (%) [10]: 22%
Total Cell Count [10]: 321
Population Apoptotic (%) [11]: 52%
Population Fragmented Nuclei (%) [11]: 24%
Population Healthy Nuclei (%) [11]: 18%
Population Hoechst High Intensity Objects (%) [11]: 18%
Population Membrane Permeable-Phenotype (%) [11]: 16%
Population Mitochondria Different-Phenotype (%) [11]: 29%
Population Mitotic Cells (%) [11]: 47%
Population Normal (%) [11]: 81%
Population Pyknosed Nuclei (%) [11]: 56%
Population Tubulin-Different-Phenotype (%) [11]: 45%
Total Cell Count [11]: 204
Population Apoptotic (%) [12]: 17%
Population Fragmented Nuclei (%) [12]: 5%
Population Healthy Nuclei (%) [12]: 79%
Population Hoechst High Intensity Objects (%) [12]: 3%
Population Membrane Permeable-Phenotype (%) [12]: 8%
Population Mitochondria Different-Phenotype (%) [12]: 6%
Population Mitotic Cells (%) [12]: 82%
Population Normal (%) [12]: 96%
Population Pyknosed Nuclei (%) [12]: 15%
Population Tubulin-Different-Phenotype (%) [12]: 27%
Total Cell Count [12]: 457

NC(=O)c1ccc2nc(-c3ccc(C4(N)CCC4)cc3)c(-c3ccccc3)n2n1 [BAY-1125976]
Population Apoptotic (%) [1]: 22%
Population Healthy Nuclei (%) [1]: 67%
Population Hoechst High Intensity Objects (%) [1]: 16%
Population Mitochondria Different-Phenotype (%) [1]: 12%
Population Mitotic Cells (%) [1]: 77%
Population Normal (%) [1]: 83%
Population Pyknosed Nuclei (%) [1]: 17%
Population Tubulin-Different-Phenotype (%) [1]: 26%
Total Cell Count [1]: 688
Population Apoptotic (%) [2]: 10%
Population Fragmented Nuclei (%) [2]: 4%
Population Healthy Nuclei (%) [2]: 87%
Population Hoechst High Intensity Objects (%) [2]: 4%
Population Mitochondria Different-Phenotype (%) [2]: 17%
Population Mitotic Cells (%) [2]: 89%
Population Normal (%) [2]: 95%
Population Tubulin-Different-Phenotype (%) [2]: 38%
Total Cell Count [2]: 1223
Population Apoptotic (%) [3]: 19%
Population Fragmented Nuclei (%) [3]: 17%
Population Healthy Nuclei (%) [3]: 62%
Population Hoechst High Intensity Objects (%) [3]: 15%
Population Mitochondria Different-Phenotype (%) [3]: 5%
Population Mitotic Cells (%) [3]: 80%
Population Normal (%) [3]: 84%
Population Pyknosed Nuclei (%) [3]: 19%
Population Tubulin-Different-Phenotype (%) [3]: 5%
Total Cell Count [3]: 611
Population Apoptotic (%) [4]: 12%
Population Fragmented Nuclei (%) [4]: 7%
Population Healthy Nuclei (%) [4]: 87%
Population Hoechst High Intensity Objects (%) [4]: 2%
Population Mitochondria Different-Phenotype (%) [4]: 8%
Population Mitotic Cells (%) [4]: 87%
Population Normal (%) [4]: 97%
Population Pyknosed Nuclei (%) [4]: 4%
Total Cell Count [4]: 1764
Population Apoptotic (%) [5]: 32%
Population Hoechst High Intensity Objects (%) [5]: 15%
Population Mitochondria Different-Phenotype (%) [5]: 9%
Population Mitotic Cells (%) [5]: 67%
Population Normal (%) [5]: 84%
Population Pyknosed Nuclei (%) [5]: 10%
Population Tubulin-Different-Phenotype (%) [5]: 44%
Total Cell Count [5]: 691
Population Apoptotic (%) [6]: 10%
Population Fragmented Nuclei (%) [6]: 19%
Population Healthy Nuclei (%) [6]: 76%
Population Hoechst High Intensity Objects (%) [6]: 4%
Population Mitochondria Different-Phenotype (%) [6]: 5%
Population Mitotic Cells (%) [6]: 89%
Population Normal (%) [6]: 95%
Population Pyknosed Nuclei (%) [6]: 3%
Population Tubulin-Different-Phenotype (%) [6]: 42%
Total Cell Count [6]: 1875
Population Apoptotic (%) [7]: 26%
Population Healthy Nuclei (%) [7]: 77%
Population Hoechst High Intensity Objects (%) [7]: 11%
Population Mitochondria Different-Phenotype (%) [7]: 4%
Population Mitotic Cells (%) [7]: 73%
Population Normal (%) [7]: 88%
Population Pyknosed Nuclei (%) [7]: 8%
Population Tubulin-Different-Phenotype (%) [7]: 8%
Total Cell Count [7]: 699
Population Apoptotic (%) [8]: 6%
Population Fragmented Nuclei (%) [8]: 23%
Population Healthy Nuclei (%) [8]: 74%
Population Hoechst High Intensity Objects (%) [8]: 3%
Population Mitochondria Different-Phenotype (%) [8]: 1%
Population Mitotic Cells (%) [8]: 93%
Population Normal (%) [8]: 96%
Population Pyknosed Nuclei (%) [8]: 2%
Population Tubulin-Different-Phenotype (%) [8]: 6%
Total Cell Count [8]: 3086
